Reference: PMC4138289 (Nature chemical biology, 2014)
Blank lines part the entries; values can stand above or below the compound they belong to.

Legend:
[1] = cytotoxicity, Sulforhodamine B assay, EGFR-independent cell lines; assay type: cell-based; conditions: human (MDA-MB-435S, SW620), mouse (NIH3T3)
[2] = time course of compound concentrations in A431 cells; assay type: in vitro ADME, human; conditions: relative cellular concentrations
mouse spleen proteomes = experiment: in vivo proteome reactivity, gel-based ABPP of mouse spleen; conditions: mice, 10 or 20 mg/kg, i.p., 1 hr
Method in brief: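 C57BL/6 mice dosed i.p. in saline/EtOH/DMSO/Cremophor EL 17:1:1:1 (10 μL g−1). Inhibitor (20 mg/kg) or vehicle for 1 hr, then probe (10 or 20 mg/kg) for 1 hr; isoflurane, cervical dislocation. Tissues were DPBS-washed and bead-homogenized, spun at 1,500 × g, then 100,000 × g for 45 min (membrane/cytosolic) and set to 2 mg/mL. Rhodamine-azide click, SDS-PAGE, in-gel fluorescence.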

[3] = tested on: proteomes of cancer cell lines; experiment: in situ proteomic reactivity by gel-based ABPP in cancer cells; assay type: cell-based, human; conditions: in situ treatment with 1 μM probe, cancer cells (SW620 and others)

stability / accumulation of compound in cells [2]: more prolonged accumulation in cells
Structure (SMILES): CN(C)C/C=C/C(=O)Nc1cc2c(Nc3ccc(F)c(Cl)c3)ncnc2cc1O[C@H]1CCOC1 [afatinib, reference compound]
IC50 at 72 h [1]: 0.7 to 2.2 µM

Structure (SMILES): C#Cc1cccc(Oc2ccc(-c3nn([C@@H]4CCCN(C(=O)C=C)C4)c4ncnc(N)c34)cc2)c1 [Probe 4]
in vivo proteomic reactivity (mouse spleen proteomes): higher proteomic reactivity than probe 6

Structure (SMILES): C#CCOc1cc2ncnc(Nc3ccc(F)c(Cl)c3)c2cc1NC(=O)CCCN(C)C [Probe 13]
time-dependent proteomic reactivity [3]: Negligible time-dependent proteomic reactivity
